# Source: PubChem (Broad Institute)
# Mot1-301 SUMO: blocks SUMOylation pathway, rescuing yeast Mot1-301 growth; S. cerevisiae Mot1-301 growth rescue, ATP luminescence, 38.5C; percent above DMSO median, 100 means doubled; growth rescue, % at 18.8 µM; actives 1% (n = 320,000); AID 2716;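 active means every valid replicate shows activation above 250% relative to neutral control wells; inactive means the rest, any valid replicate at or below 250%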
# Statin myotox sup: suppressors of simvastatin-induced myotoxicity in C2C12 myotubes; actives 0.78% (n = 330,000); rescue of ATP level, % at 7.49 µM; AID 602340; ATP luminescence, 48 h; scaled: DMSO 0, geranylgeraniol control 100;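 active means mean ATP rescue above about 67%, or every replicate alone reaching that limit, limit read from the data, passing the limit was not always enough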;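 further: myotubes were challenged with 10 µM simvastatin during compound exposure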
# Cneo AK release: Cryptococcus neoformans lysis via adenylate kinase release | actives 0.2% (n = 360,000) | AID 651654 | lysis activity, % at 15 µM | C. neoformans lysis, adenylate kinase release luminescence, 4 h; normalised: neutral wells 0, clomiphene wells 100;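 active means mean lysis activity across replicates of at least 80%, whatever share of replicates individually reach that level; inactive means mean lysis activity below 80%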
#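 Assay system: C. neoformans cells. Amount: yeast cell density of 5 × 10^6 cells/mL. Technique: AK luminescence. Buffer or medium: YPD. Times: static 4 h at 37 °C with compound, 1 h detection. Dosing: single-point compound dose. Read-out: lysis from increased AK signal.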
# Mot1 SUMO dose: inhibits SUMO pathway, affecting Mot1-301 yeast growth | shares compounds with Mot1-301 SUMO | S. cerevisiae Mot1-301 galactose growth, ATP luminescence, 24 h; -100 = growth of slx-deleted rescue strain | growth activity, percent, % at 42 µM | 2,300 tested, under 10 active | AID 493004;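 active means Signal drops as the depositor expects, and the fitted half-maximal dose is no more than ten times the top valid tested dose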;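 further: more negative values mean stronger growth rescue toward the control strain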
# Hits are given with their value; – = inactive; · = no result shown; + = active, no number. Sampled rows, rich in hits. Any-hit rate of the full collection: about 1.5%.
SMILES,Mot1-301 SUMO,Statin myotox sup,Cneo AK release,Mot1 SUMO dose
O=S(=O)(c1cccc(-c2nnco2)c1)N1CCCC1,+,·,–,–
Cc1noc(C)c1S(=O)(=O)N(C)C[C@@H]1OCCCC[C@@H](C)Oc2ccc(NC(=O)c3ccccc3)cc2C(=O)N([C@@H](C)CO)C[C@H]1C,·,·,–,·
Cc1ccc(NC2=CC(=O)CC(C)(C)C2)cc1F,–,–,–,·
Cc1noc(C)c1S(=O)(=O)Nc1ccc2c(c1)CC(=O)N([C@@H](C)CO)C[C@@H](C)[C@H](CN(C)S(=O)(=O)c1cn(C)cn1)O2,·,–,–,·
CC(C)OC(=O)N(C)C[C@@H]1OCc2ccccc2-c2ccccc2C(=O)N([C@@H](C)CO)C[C@@H]1C,·,·,–,·
COc1ccccc1NC(=O)c1nc(S(=O)(=O)Cc2ccccc2)ncc1Cl,–,–,–,·
C[C@H](CO)N1C[C@H](C)[C@H](CN(C)C(=O)Nc2ccc3c(c2)OCO3)OCCCC[C@H](C)Oc2ccc(NS(=O)(=O)c3ccc(Cl)cc3)cc2C1=O,·,·,–,·
O=C(Nc1ccc2ccccc2c1)c1onc2c1CCCC2,–,–,–,·
COC(=O)C[C@@H]1CC[C@@H]2[C@H](COC[C@@H](O)CN2S(=O)(=O)c2ccccc2C)O1,·,–,–,·
CCOc1ccc(C=NNc2ccc(S(=O)(=O)Nc3ccccc3C(=O)O)cc2[N+](=O)[O-])cc1,–,–,–,·
Cc1noc(C)c1Cc1ccc(O)cc1,472,–,–,–
COc1ccc(C2CC(c3cccs3)=NN2C(=O)c2ccccc2)cc1OC (configuration not stated),423.7,–,–,–
Cc1ccc(CN(C(=O)c2ccco2)C(C(=O)NC2CCCC2)c2cccnc2)cc1 (configuration not stated),–,–,–,·
COC(=O)C[C@@H]1CC[C@@H]2[C@H](COc3ccc(NS(=O)(=O)c4ccccc4Cl)cc3C(=O)N2C)O1,·,–,–,·
COc1ccc(NC(=O)COc2ccc(C)c(C)c2)cc1S(=O)(=O)N1CCCCC1,–,–,–,·
COc1ccc(C(C(=O)NC2CCCC2)N(C(=O)c2ccco2)c2ccc(OC)c(OC)c2)cc1 (configuration not stated),–,–,–,·
COc1ccc(NS(=O)(=O)c2ccc(OCC(=O)N3CCOCC3)cc2)cc1Cl,+,·,–,–
CO[C@H]1CN(C)C(=O)c2ccc(NC(C)=O)cc2OC[C@@H](C)N(CC2CCCCC2)C[C@@H]1C,·,–,–,·
C/C=C(/C)C(=O)OC1c2c(ccc3ccc(=O)oc23)OC(C)(C)C1OC(=O)/C(C)=C\C (configuration not stated),729.8,–,–,–
C[C@@H]1CN([C@@H](C)CO)C(=O)c2cc(-c3ccccc3F)cnc2O[C@@H]1CN(C)C,·,–,–,·
COc1ccc(C(=O)O/N=C(\N)c2cccc(C)c2)cc1OC,–,–,–,·
O=S(=O)(Cc1ccccc1)N1CCN(c2ncccn2)CC1,399,–,–,–
CCn1c(-c2ccccc2)c(C(=O)CC#N)c2ccccc21,373.3,–,–,–
CCCCNCCOCCSc1ccc(Cl)cc1,–,–,–,·
C[C@@H]1CN([C@@H](C)CO)C(=O)c2cccc(NS(=O)(=O)c3ccccc3)c2O[C@@H]1CN(C)Cc1ccc(C(F)(F)F)cc1,·,–,–,·
SMILES,Mot1-301 SUMO,Statin myotox sup,Cneo AK release,Mot1 SUMO dose
Cc1ccc(N/C=C(\C#N)c2ccc(OCCCF)cc2)cc1,724.1,·,–,–
CCOc1cc(C(=S)N2CCOCC2)ccc1OC(=O)c1ccc(C)cc1,414,–,–,–
O=C(c1ccc([N+](=O)[O-])cc1)N1CCN(c2ncc(Br)cn2)CC1,656.3,–,–,–
CN(C)c1oc(-c2ccccc2Cl)nc1S(=O)(=O)c1ccccc1,636,–,–,–
COCC(=O)Nc1ccc2c(c1)C(=O)N(C)C[C@H](OC)[C@H](C)CN(C(=O)CC1CC1)[C@@H](C)CO2,·,–,–,·
O=C(O)c1ccccc1SCc1cn2cc(Cl)ccc2n1,–,·,·,·
CCCCNC(=O)N1CCC(CCC(=O)N(C)Cc2ccccc2)CC1,375,–,–,–
C[C@]12CCC3C4(C=CC5(C=C4C(=O)C4CCCCC4)C[C@@H](O)CC[C@]35C)C1CC[C@@]2(O)CN1CCC(n2c(=O)[nH]c3ccccc32)CC1 (some centres not stated),·,·,–,·
CCOC(=O)c1[nH]c(C)c(C(=O)NC2CCCCC2)c1C,–,–,–,·
C[C@@H]1CN([C@@H](C)CO)C(=O)c2cc(NC(=O)NC3CCCCC3)ccc2O[C@@H](C)CCCCO[C@@H]1CN(C)S(=O)(=O)c1ccc(F)cc1,·,·,–,·
Nc1nnc(CC(=O)Nc2ccccc2)s1,–,·,–,·
CSc1ccc(CN2CCN(S(=O)(=O)Cc3ccccc3)CC2)cc1,379,–,–,–
N#C/C(=C\c1c(N(Cc2ccccc2)Cc2ccccc2)nc2ccccn2c1=O)C(N)=O,·,·,–,–
COC(=O)C1CCN(S(=O)(=O)Cc2ccccc2Cl)CC1,–,–,–,·
Cc1cc(C(=O)Nc2cccc3c2O[C@@H](CN(C)C(=O)Nc2ccccc2)[C@@H](C)CN([C@H](C)CO)C3=O)n(C)n1,·,–,–,·
CN(C)CCOC(c1ccc(Cl)cc1)c1ccccn1 (configuration not stated),974.2,–,–,–
COc1cc2c(cc1OC)C(c1ccc(SC)cc1)CC(=O)N2 (configuration not stated),665.7,–,–,–
COCC(=O)N(C)C[C@H]1Oc2ncc(C#CCC3CCCC3)cc2C(=O)N([C@H](C)CO)C[C@H]1C,·,–,–,·
O=C(C[C@H]1C[C@@H]2c3cc(NC(=O)c4cccnc4)ccc3O[C@@H]2[C@H](CO)O1)NCc1cccc(F)c1,·,–,–,·
CCc1nccn1S(=O)(=O)c1cc(OC)ccc1OC,499.2,–,–,–
O=C(NCC(=O)N(Cc1ccccc1)C(C(=O)NC1CCCC1)c1cccnc1)c1ccco1 (configuration not stated),–,–,–,·
O=C1Nc2ccc(Br)cc2C1(O)c1ccccc1 (configuration not stated),–,–,–,·
CCCN(C)C[C@H]1Oc2cc(-c3cccc(OC)c3)ccc2S(=O)(=O)N([C@H](C)CO)C[C@H]1C,·,–,–,·
Cc1cccc(/C=N/NC(=O)Cc2cccs2)c1,908.2,·,–,–
CC1c2cc3c(cc2CCN1CC(=O)Nc1ccccc1)OCCCO3 (configuration not stated),653,–,–,–
C[C@H]1CN([C@@H](C)CO)C(=O)c2c(c3ccccc3n2C)-c2ccccc2CO[C@@H]1CN(C)C(=O)C1CC1,·,·,–,·
Cc1cc(CNC(=O)C2CCC(=O)N(Cc3cccc(C(F)(F)F)c3)C2)no1 (configuration not stated),–,–,–,·
COCC(=O)Nc1ccc2c(c1)[C@H]1C[C@H](CC(=O)NCc3cc(F)ccc3F)O[C@@H](CO)[C@H]1O2,·,–,–,·
NC(=O)[C@H]1[C@@H]2C(=O)O[C@@H](c3ccccc3)[C@@H](c3ccccc3)N2[C@@H](c2ccc(OCCO)cc2)[C@]12C(=O)Nc1ccc(C#CC3(O)CCCCCC3)cc12,·,·,–,·
COc1ccccc1S(=O)(=O)N1C[C@H](O)COC[C@H]2O[C@@H](CC(=O)O)CC[C@@H]21,·,–,–,·
